1 compound from ChEMBL document CHEMBL1687758, “Azithromycin alters macrophage phenotype and pulmonary compartmentalization during lung infection with Pseudomonas” (2010) can be followed below.

Test [1] relates to Mus musculus. As to the kind of experiment: Immunomodulatory activity in Pseudomonas aeruginosa M57-15 infected C57BL/6 mouse lung assessed as decrease of TNFalpha production in CD11b+ cells in lung digest at 0.16 g/kg, po measured after 7 days by flow cytometry. It counts as functional, organism-based. The gist of the method:
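Lung digest cells (2 × 106) were stimulated for 4 h with 50 ng/ml PMA and 500 ng/ml ionomycin plus 10 μg/ml brefeldin A. They were surface-stained for CD11b/CD11c, fixed in 4% formalin, permeabilized with 0.05% saponin, Fc-blocked, and stained for intracellular TNF-α and IL-10 for flow cytometry. Mice were dosed at 0.16 g/kg by daily oral gavage from 4 days before infection.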
In general terms: A flow cytometer gives signals particle by particle.

Test [2] relates to Mus musculus. The test is described as follows: Immunomodulatory activity in Pseudomonas aeruginosa M57-15 infected C57BL/6 mouse lung assessed as CD11b+c- cell expression level in lung digest at 0.16 g/kg, po measured after 7 days by flow cytometry (reference value: 17.07 +/- 4.84 %). It counts as functional. The gist of the method:
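Oral gavage of 0.16 g/kg daily (2% methylcellulose vehicle) began 4 days before intratracheal bead infection (1 × 105 to 2 × 10^5 CFU). On days 3, 7 and 14, cells were taken from lavage (0.3 mM EDTA buffer) and from collagenase/DNase lung digest (1 h, 37°C). Cells were stained for CD11b, CD11c, Gr-1, CD4, CD80, MHC-II and MR, with more than 50,000 events acquired. Counts were gated percent × manual cell count.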

Calls of active or inactive are those of the source. No cut-off for these calls is given here.

For `CC[C@H]1OC(=O)[C@H](C)[C@@H](O[C@H]2C[C@@](C)(OC)[C@@H](O)[C@H](C)O2)[C@H](C)[C@@H](O[C@@H]2O[C@H](C)C[C@H](N(C)C)[C@H]2O)[C@](C)(O)C[C@@H](C)CN(C)[C@H](C)[C@@H](O)[C@]1(C)O` [AZITHROMYCIN], the outcome with Mus musculus [1] was Active. Moreover, the Activity in the test on Mus musculus [2] came out at 16.83%.
